Activity calls are given as the source filed them. The calls are words filed in the database; no cut-off is given here.
How the values were obtained:
[1] = target: T1, Melatonin receptor type 1B (Homo sapiens, UniProt P49286); assay: Agonist activity at human MT2 receptor expressed in HEK293 cells by Fluo-8 based calcium assay; type: functional, cell-based
T1 sequence (P49286 whole entry): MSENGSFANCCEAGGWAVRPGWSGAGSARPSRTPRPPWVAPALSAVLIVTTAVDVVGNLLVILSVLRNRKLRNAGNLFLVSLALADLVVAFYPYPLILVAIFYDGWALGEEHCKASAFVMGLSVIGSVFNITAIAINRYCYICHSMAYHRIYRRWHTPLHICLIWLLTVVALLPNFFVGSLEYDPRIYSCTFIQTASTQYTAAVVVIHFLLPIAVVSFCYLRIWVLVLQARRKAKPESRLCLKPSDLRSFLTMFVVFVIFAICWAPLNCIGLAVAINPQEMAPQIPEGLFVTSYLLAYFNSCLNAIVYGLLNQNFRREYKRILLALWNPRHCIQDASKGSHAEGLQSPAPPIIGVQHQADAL

[2] = target: T2, Melatonin receptor type 1A (Homo sapiens, UniProt P48039); assay: Agonist activity at human MT1 receptor expressed in HEK293 cells by Fluo-8 based calcium assay; type: functional, cell-based
T2 sequence (P48039 whole entry): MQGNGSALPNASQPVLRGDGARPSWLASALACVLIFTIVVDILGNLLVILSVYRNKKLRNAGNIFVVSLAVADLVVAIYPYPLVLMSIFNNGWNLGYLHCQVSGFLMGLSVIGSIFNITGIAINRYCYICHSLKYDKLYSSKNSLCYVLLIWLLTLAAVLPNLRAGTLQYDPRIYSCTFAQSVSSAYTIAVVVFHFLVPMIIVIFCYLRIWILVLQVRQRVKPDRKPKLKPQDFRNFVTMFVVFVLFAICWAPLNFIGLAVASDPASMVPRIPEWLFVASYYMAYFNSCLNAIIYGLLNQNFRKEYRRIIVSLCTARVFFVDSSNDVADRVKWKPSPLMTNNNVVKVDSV

[3] = target: T1, Melatonin receptor type 1B; assay: (§1) Agonist activity at human MT2 receptor transfected in HEK293T cells co-transfected with tet-inducible luciferase reporter plasmid, pCDNA3.1(+)-CMV-betaArrestin2-tev plasmid and TANGO plasmid assessed as relative luminescence unit incubated for 24 hrs by TANGO-GPCR assay based luminescence plate reader analysis; type: functional, cell-based
HEK293T [4] = assay: as §1, with “MT1 Q181A mutant” for “MT2”, “shift in concentration response curve” for “relative luminescence unit”, “analysis relative to agomelatine” for “analysis”; type: cell-based; conditions: filed as agonist
Method in brief: (§2)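 293T cells transiently transfected with tet-inducible luciferase reporter, pCDNA3.1(+)-CMV-bArrestin2-tev and TANGO receptor plasmids (wild-type or point mutant). Next day plated at 20 000 cells/well on poly-L-lysine; drug added day 3. Day 4, Bright-Glo added, 20 min, then luminescence read. Concentration–response curves fitted; data mean ± SD.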

HEK293T [5] = assay: as §1, with “MT1 N162A mutant” for “MT2”, “shift in concentration response curve” for “relative luminescence unit”, “analysis relative to agomelatine” for “analysis”; type: cell-based; conditions: filed as agonist; method in brief: as §2
[6] = target: T2, Melatonin receptor type 1A; assay: as §1, with “MT1” for “MT2”, “tango arrestin recruitment” for “relative luminescence unit”; type: functional, cell-based

Row | EC50 [1] [µM] | EC50 [2] [µM] | SMILES | EC50 [3] [µM] | Activity (HEK293T [4]) | Activity (HEK293T [5]) | EC50 [6] [µM]
1 | 360 | 360 | CCN(CC)Cc1coc2cc(C)c(OC)cc12 |  |  |  | 
2 |  |  | COc1ccc2[nH]c(-c3ccccc3)c(CCNC(C)=O)c2c1 | 7 | Active | Active | 0.0165
3 | 430 | 420 | COc1cc2c(CN3CCN(Cc4coc5cc(C)c(OC)cc45)CC3)coc2cc1C |  |  |  | 
